ChEMBL document CHEMBL1944515 (J Med Chem, 2012)
Calls of active or inactive are those of the source. The calls are words filed in the database; no cut-off is given here.

Tests used:
Bos taurus = species on record: Bos taurus; test: Displacement of [3H]colchicine from bovine tubulin at 5 uM by DEAE-cellulose filter method
In short: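 Inhibition of [3H]colchicine binding was measured in mixtures of 1 μM tubulin, 5 μM [3H]colchicine and 5 μM test compound. Results are percent inhibition of binding.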

HeLa [1] = test: Induction of apoptosis in human HeLa cells assessed as caspase9 activation at 50 to 100 nM after 24 to 48 hrs by Western blot analysis; assay type: functional, cell-based
In short: (§1)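 HeLa cells were treated for 24 or 48 h, washed in ice-cold PBS and lysed on ice for 30 min; lysates were spun at 15000g, 4 °C. 20 μg protein per lane on SDS-PAGE (7.5–15%), then PVDF. Blocked overnight at 4 °C, primary antibodies 2 h at room temperature, peroxidase secondary 60 min, ECL detection. Blots were reprobed for β-actin as loading control.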

HeLa [2] = test: Induction of apoptosis in human HeLa cells assessed as decrease in cdc25c level at 50 to 100 nM after 24 hrs by Western blot analysis; assay type: functional, cell-based; details: in the assay text read “48 hrs” for “24 hrs”; in short: as §1
Jurkat = test: Cytotoxicity against human Jurkat cells after 72 hrs by MTT assay; assay type: functional, cell-based
In short: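 8 × 10^3 cells/well were preincubated 18 h at 37 °C, 5% CO2, then given graded concentrations for 72 h, with final DMSO not above 0.25%. Viability was read by MTT. […] Mean ± SE from at least three experiments.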

HeLa [3] = test: Induction of mitochondrial depolarization in human HeLa cells assessed as JC1 monomer level after 48 hrs by JC1-based fluorescent staining (reference value: 0.8%); assay type: functional
In short: (§2)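 Mitochondrial membrane potential in HeLa cells after 24 or 48 h incubation, measured with the JC-1 dye by flow cytometry. Aggregates read as red (590 nm) and monomers as 530 nm; output is the percentage of depolarized cells. Mean ± SEM of three independent experiments.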

HeLa [4] = test: Induction of apoptosis in human HeLa cells assessed as viable cells at 100 nM after 48 hrs by FITC conjugated annexin-V/PI staining-based flow cytometry (reference value: 86.7%); assay type: functional; details: read-out: Activity
In short: (§3)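 Flow cytometry of HeLa cells after 24 or 48 h exposure, double-stained with annexin-V-FITC and propidium iodide. Excitation at 488 nm, emission at 525 nm (FITC) and 585 nm (PI). Quadrants scored as live, early apoptotic, late apoptotic or necrotic cells.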

LoVo = test: Cytotoxicity against human doxorubicin-resistant LoVo cells after 72 hrs by MTT assay; assay type: functional, cell-based
In short: (§4)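 Cells seeded at 8 × 10^3 per well and left 18 h at 37 °C, 5% CO2, then given fresh medium with compound at a range of concentrations for 72 h; DMSO at most 0.25% final. Viability read by MTT relative to 0.25% DMSO-treated cells. […] LoVoDoxo kept in Ham's F12 with 0.1 μg/mL doxorubicin; A549-T12 kept in DMEM with 12 nM paclitaxel.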

HeLa [5] = test: Induction of apoptosis in human HeLa cells assessed as change in Bax protein expression at 50 to 100 nM after 24 to 48 hrs by Western blot analysis; assay type: functional, cell-based; in short: as §1
Mus musculus = test: Toxicity in BALB/c nude mouse assessed as change in body weight at 100 mg/kg, ip administered on days 0,2 and 4 measured after 1 week relative to control; assay type: organism-based; set-up: dose 100 mg/kg, route intraperitoneal; details: in vivo, 168 h
In short: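 HT-29 cells in log phase, resuspended in serum-free RPMI 1640 at 1 × 10^7 cells/mL, inoculated 0.2 mL subcutaneously in the back of nude mice. At ~300 mm3, 18 mice were randomized to vehicle or two treatment groups. Dosing: 100 mg/kg in DMSO, ip at 0.01 mL/g, on days 0, 2 and 4. Tumor volume by caliper as (LW2)/2 and body weight recorded; n = 6 per group, mean ± SEM.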

HT-29 = test: Cytotoxicity against human HT-29 cells after 72 hrs by MTT assay; assay type: functional, cell-based; details: HT-29, 72 h
HeLa [6] = test: Induction of mitochondrial depolarization in human HeLa cells after 24 to 48 hrs by JC1-based fluorescent staining; assay type: functional, cell-based; in short: as §2
HeLa [7] = test: Induction of cell cycle arrest in human HeLa cells assessed as increase in G2/M phase cells after 24 hrs by flow cytometry; assay type: functional, cell-based
In short: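 5 × 10^5 exponentially growing HeLa cells were treated with 15–250 nM for 24 h, fixed in ice-cold 70% ethanol, then treated with lysis buffer containing RNase A and 0.1% Triton X-100. PI staining of DNA content, read by flow cytometry. Mean ± SEM of three independent experiments.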

HeLa [8] = test: Induction of mitochondrial depolarization in human HeLa cells at 50 to 100 nM by JC1-based fluorescent staining; assay type: functional, cell-based; details: TDE = time-dependent effect; in short: as §2
HeLa [9] = test: Induction of necrosis in human HeLa cells assessed as necrotic cells at 100 nM after 48 hrs by FITC conjugated annexin-V/PI staining-based flow cytometry (reference value: 0.7%); assay type: functional; in short: as §3
HeLa [10] = test: Induction of apoptosis in human HeLa cells assessed as late apoptotic cells at 100 nM after 48 hrs by FITC conjugated annexin-V/PI staining-based flow cytometry (reference value: 2.9%); assay type: functional
[11] = Cytotoxicity against human CEM/VBL100 cells after 72 hrs by MTT assay; assay type: functional, cell-based; details: CEM/VBL100, 72 h; in short: as §4
HeLa [12] = test: Induction of ROS production in human HeLa cells at 50 to 100 nM after 24 to 48 hrs by HE staining-based flow cytometry; assay type: functional, cell-based
In short: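 HeLa cells were exposed for 24 or 48 h, then stained with hydroethidine or H2-DCFDA for ROS and read by flow cytometry. DMSO ≤0.25%. Mean ± SEM of three independent experiments.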

[13] = target: T1, M-phase inducer phosphatase 3 (Homo sapiens) (UniProt P30307); test: Induction of cdc25c phosphorylation in human HeLa cells at 50 to 100 nM after 24 hrs by Western blot analysis
T1 sequence (whole entry): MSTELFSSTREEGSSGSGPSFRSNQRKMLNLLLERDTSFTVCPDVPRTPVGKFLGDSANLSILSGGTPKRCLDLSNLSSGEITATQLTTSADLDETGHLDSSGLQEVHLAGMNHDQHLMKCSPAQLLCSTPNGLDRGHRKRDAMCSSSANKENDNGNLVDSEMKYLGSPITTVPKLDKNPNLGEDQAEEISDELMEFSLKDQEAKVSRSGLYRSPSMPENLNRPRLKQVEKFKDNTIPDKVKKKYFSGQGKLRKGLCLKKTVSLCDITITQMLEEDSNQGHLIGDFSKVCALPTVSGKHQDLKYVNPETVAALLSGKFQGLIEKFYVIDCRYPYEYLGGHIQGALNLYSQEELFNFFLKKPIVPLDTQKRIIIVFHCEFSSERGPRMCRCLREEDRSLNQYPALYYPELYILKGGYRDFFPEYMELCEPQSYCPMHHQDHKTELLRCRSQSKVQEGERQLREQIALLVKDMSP

[14] = Inhibition of bovine tubulin polymerisation after 20 mins by turbidimetric analysis; set-up: species or system Bos taurus
In short: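 Bovine brain tubulin at 10 μM was preincubated with varying compound concentrations in glutamate buffer at 30 °C, cooled to 0 °C, and 0.4 mM GTP added. Samples were warmed to 30 °C and assembly followed by turbidity at 350 nm.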

## CCOc1ccc(-c2nnnn2-c2cc(OC)c(OC)c(OC)c2)cc1
Bos taurus
  inhibition: 78%
HeLa [1]
  Activity: Active
HeLa [2]
  Activity: Active
Jurkat
  IC50: 0.16 nM
HeLa [3]
  Activity: 19.1%
HeLa [4]
  viability at 0.1 µM: 36.1%
LoVo
  IC50: 0.7 nM
HeLa [5]
  Activity: inactive
Mus musculus
  Activity: Non-toxic
HT-29
  IC50: 2.8 nM
HeLa [6]
  Activity: Dose-dependent effect
HeLa [7]
  Activity: Dose-dependent effect
HeLa [8]
  Activity: tde
HeLa [9]
  Activity: 1.8%
HeLa [10]
  Activity: 27.7%
[11]
  IC50: 0.7 nM
HeLa [12]
  Activity: Active
[13]
  induction: Active
[14]
  IC50: 1100 nM
